Arbovirus anti: arbovirus infection inhibition; arbovirus infection cell-based antiviral screen; actives 0.37% (n = 200,000); AID 1251; inhibition, % at 10 µM; in the data active = inhibition above about 30%
p47phox inh: inhibitors of human p47phox binding. actives 0.53% (n = 220,000). inhibition, % at 24.7 µM. p47phox/p22phox peptide binding, fluorescence polarization, 2 h;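 active = inhibition above about 30%, limit read from the data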
Target sequence (P14598 whole entry, looked up): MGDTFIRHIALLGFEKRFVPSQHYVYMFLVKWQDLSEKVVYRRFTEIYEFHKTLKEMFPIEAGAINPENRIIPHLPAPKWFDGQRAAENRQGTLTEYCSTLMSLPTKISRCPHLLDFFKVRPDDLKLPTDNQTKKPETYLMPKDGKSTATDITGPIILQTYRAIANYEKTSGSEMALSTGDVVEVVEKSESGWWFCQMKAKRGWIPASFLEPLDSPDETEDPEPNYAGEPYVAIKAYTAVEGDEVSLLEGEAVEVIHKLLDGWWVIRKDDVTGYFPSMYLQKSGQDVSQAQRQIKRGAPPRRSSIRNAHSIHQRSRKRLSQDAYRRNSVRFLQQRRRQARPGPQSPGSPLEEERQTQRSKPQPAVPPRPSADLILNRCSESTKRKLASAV
RAM network inh: blocks the yeast RAM network | S. cerevisiae dse1pr::URA3 reporter, 5-FOA growth OD615, 2 d; analog-sensitive cbk1-as2 kinase mutant strain | inhibition, % at 50 µM | actives 1.8% (n = 190,000) | AID 868;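 active = inhibition above a set limit, 3 SD over mean compound inhibition, cut at about 8.4% in these data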;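 also: inhibition rescues growth on 5-FOA so higher OD means more RAM inhibition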
Hck Nef HTS: human Hck-Nef kinase inhibition; P08631; Recombinant Hck-YEEI plus Nef, Z-Lyte FRET kinase assay; inhibition, % at 20 µM; actives 0.68% (n = 220,000);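 active = Hck-Nef kinase inhibition above about 50%, limit read from the data; inactive = inhibition below that limit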
WT yeast gro inh: growth inhibition of WT yeast, mitochondrial fusion screen; mitochondrial fusion phenotypic screen, WT strain; inhibition, % at 10 µM; actives 2.1% (n = 190,000); in the data active = inhibition above about 58%; tested in S. cerevisiae
Calb biofilm kill: mixture kills Candida albicans biofilm cells; inhibition, % at 7.6 µM; C. albicans biofilm persisters + clotrimazole, fluorescence viability; primary screen in compound mixtures of four per well; actives 0.02% (n = 120,000);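 active = inhibition above 30.3% in the primary screen of four-compound pools, then above 30% when the compound was retested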;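 also: compounds exposed to preformed 24 h biofilms for 48 h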
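System: C. albicans CAF4-2 wild-type biofilms; Medium: RPMI/MOPS medium, pH 7.0; Reagent: Clotrimazole, 50 µg/mL; Times: biofilm formation 24 h, compound exposure 48 h, 37 °C; Detection: 2-h Alamar Blue fluorescence, 535/590 nm excitation/emission; Evaluation: percent inhibition of biofilm viability.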
A number is an active result. Sampled rows, rich in hits. Any-hit rate of the full collection: about 4.6%.

Screening CCCOc1ccc(NC(N)=O)cc1OCCC returned Arbovirus anti inactive, p47phox inh 31, RAM network inh inactive, Hck Nef HTS inactive and WT yeast gro inh inactive.
CCc1ccc(CN(C)C(=O)CCc2nc3ccccc3n(-c3ccc(OC)cc3)c2=O)cc1 was read as Arbovirus anti inactive, RAM network inh inactive, Hck Nef HTS inactive, WT yeast gro inh 58 and Calb biofilm kill inactive.
`O=C1N=C(N2CCN(c3ccccc3)CC2)S/C1=C\c1ccco1` gave Arbovirus anti inactive, p47phox inh inactive, RAM network inh inactive, Hck Nef HTS inactive, WT yeast gro inh inactive and Calb biofilm kill inactive.
Screening Cc1ccc(S(=O)(=O)N(CC(=O)NCCSCc2ccco2)c2cc(C)ccc2C)cc1 returned Hck Nef HTS inactive.
Screening COc1cccc(OCCNC(=O)c2cc([N+](=O)[O-])cc([N+](=O)[O-])c2)c1 returned Arbovirus anti inactive, p47phox inh inactive, RAM network inh inactive, Hck Nef HTS inactive, WT yeast gro inh inactive and Calb biofilm kill inactive.
`CCc1cc(C(N)=S)ccn1` gave Arbovirus anti inactive, p47phox inh inactive and WT yeast gro inh inactive.
Screening CC1=C(C(=O)OC(C)C)C(c2cccs2)C(C(=O)OC(C)C)=C(C)N1 returned Arbovirus anti inactive, p47phox inh inactive, RAM network inh inactive, Hck Nef HTS inactive, WT yeast gro inh inactive and Calb biofilm kill inactive.
`COc1ccc(S(=O)(=O)N(CC(=O)O)c2ccc(C)cc2)cc1` gave Arbovirus anti inactive, p47phox inh inactive, RAM network inh inactive, Hck Nef HTS inactive and WT yeast gro inh inactive.
For COc1cc(C(=O)NCc2nnc(SCC(=O)N3CCOCC3)o2)cc(OC)c1OC the results were Arbovirus anti inactive, p47phox inh inactive, RAM network inh inactive, Hck Nef HTS inactive, WT yeast gro inh inactive and Calb biofilm kill inactive.
Cc1cc(N2CCN(c3ccccc3)CC2)nc(-n2nc(C)cc2C)n1 was read as Arbovirus anti inactive, p47phox inh inactive, RAM network inh inactive, Hck Nef HTS inactive and WT yeast gro inh 72.
`CCCCNC(=O)C1=C(N)C(C(=O)Nc2ccc(C)c(S(=O)(=O)N3CCCCC3)c2)SC1=Nc1ccc(C)cc1C` (centres undefined) gave Arbovirus anti inactive, p47phox inh inactive, RAM network inh inactive, Hck Nef HTS inactive and WT yeast gro inh 60.
CCOc1ccc(OCC(=O)Nc2ccc(OC)cc2[N+](=O)[O-])cc1 was read as Arbovirus anti inactive, p47phox inh inactive, RAM network inh inactive, Hck Nef HTS inactive, WT yeast gro inh inactive and Calb biofilm kill inactive.
COC(=O)c1ccccc1NC(=O)CN1CCC(NC(=O)c2ccc(C)cc2)CC1 was read as Arbovirus anti 55, p47phox inh inactive, RAM network inh inactive, Hck Nef HTS inactive and WT yeast gro inh inactive.
`CC(C)Oc1cc(O)c2c(=O)c(-c3ccc(O)cc3)coc2c1` gave Arbovirus anti inactive, p47phox inh inactive, RAM network inh inactive, Hck Nef HTS inactive and WT yeast gro inh inactive.
`NC(=O)c1nc(-c2cccs2)nc2c1[nH]c(=O)n2-c1ccc(F)cc1` gave Arbovirus anti inactive, p47phox inh inactive, RAM network inh inactive, Hck Nef HTS inactive, WT yeast gro inh inactive and Calb biofilm kill inactive.
For CN1C=C/C(=C\c2cc[n+](C)c3ccccc23)c2ccccc21 the results were Arbovirus anti inactive, p47phox inh inactive, RAM network inh inactive, Hck Nef HTS inactive, WT yeast gro inh 69.1 and Calb biofilm kill inactive.
Cc1cccc(CSc2nn3c(=O)c(C)nnc3s2)c1 was read as Arbovirus anti 39.7, p47phox inh inactive, RAM network inh inactive, Hck Nef HTS inactive, WT yeast gro inh inactive and Calb biofilm kill inactive.
For COc1ccc(NC(=O)CCS(=O)(=O)c2cccc3nonc23)c(OC)c1 the results were Arbovirus anti inactive, p47phox inh 80, RAM network inh inactive, Hck Nef HTS inactive and WT yeast gro inh inactive.
Cn1c(CNC(=O)c2ccccc2F)nnc1SCCOc1ccccc1 was read as Arbovirus anti inactive, p47phox inh inactive, RAM network inh inactive, Hck Nef HTS inactive, WT yeast gro inh inactive and Calb biofilm kill inactive.
CC[N+](C)(CC)CC(=O)OCC1C(C)C=C(C)CC1C (centres undefined) was read as p47phox inh inactive, Hck Nef HTS inactive and Calb biofilm kill inactive.
COc1ccc(NC(=O)CSc2ncnc3c2cnn3CCc2ccccc2)cc1 was read as Arbovirus anti inactive, p47phox inh inactive, RAM network inh inactive, Hck Nef HTS inactive and WT yeast gro inh inactive.
Screening CN(C)c1ccc(C(CNC(=O)c2ccccc2F)c2c[nH]c3ccccc23)cc1 (centres undefined) returned Arbovirus anti inactive, p47phox inh inactive, RAM network inh inactive, Hck Nef HTS inactive, WT yeast gro inh inactive and Calb biofilm kill inactive.
For CN1CCN(c2nc(NCCOC34CC5CC(CC(C5)C3)C4)nc(OCC(F)(F)F)n2)CC1 the results were Arbovirus anti inactive, p47phox inh inactive, RAM network inh inactive, Hck Nef HTS inactive and WT yeast gro inh 83.5.
CNc1oc(-c2ccc(Cl)cc2)nc1P(=O)(c1ccccc1)c1ccccc1 was read as Arbovirus anti inactive, p47phox inh inactive, RAM network inh inactive, Hck Nef HTS inactive and WT yeast gro inh 61.9.
`COc1cccc2c1C(=O)c1c(O)c3c(c(O)c1C2=O)C[C@@](O)(C(=O)CO)C[C@@H]3O[C@H]1C[C@H](N)[C@H](O)[C@H](C)O1` gave Arbovirus anti inactive, p47phox inh inactive, RAM network inh inactive, Hck Nef HTS inactive, WT yeast gro inh 59 and Calb biofilm kill inactive.
Screening Cc1cc(C)n(-c2c(C)[nH]c3ccccc23)n1 returned Arbovirus anti inactive, p47phox inh inactive, RAM network inh inactive, Hck Nef HTS inactive, WT yeast gro inh inactive and Calb biofilm kill inactive.
For C/C(=N\Nc1ccc([N+](=O)[O-])cc1)c1ccc(O)cc1 the results were Arbovirus anti inactive, p47phox inh inactive, RAM network inh inactive, Hck Nef HTS inactive, WT yeast gro inh inactive and Calb biofilm kill inactive.
CCCC1=C(C(=O)OCC)C(c2ccco2)C(C#N)=C(N)O1 (centres undefined) was read as Arbovirus anti inactive, p47phox inh inactive, RAM network inh inactive, Hck Nef HTS inactive, WT yeast gro inh inactive and Calb biofilm kill inactive.
CCn1c2ccccc2c2cc(CNCc3ccc(OC)cc3OC)ccc21 was read as Arbovirus anti inactive, p47phox inh inactive, RAM network inh inactive, Hck Nef HTS inactive, WT yeast gro inh 83.6 and Calb biofilm kill inactive.
`Cc1cccc(-n2cc(-c3ccccc3)c3c(NN4CCOCC4)ncnc32)c1` gave Arbovirus anti inactive, p47phox inh inactive, RAM network inh inactive, Hck Nef HTS inactive, WT yeast gro inh inactive and Calb biofilm kill inactive.
CCN1CCN(C(c2cccs2)C(C)NC(=O)c2ccccc2F)CC1 (centres undefined) was read as Arbovirus anti inactive, p47phox inh inactive, RAM network inh inactive, Hck Nef HTS inactive and WT yeast gro inh inactive.
`CC1CCCCN1c1nc(-c2ccncc2)nc2ccccc12` (centres undefined) gave Arbovirus anti inactive, p47phox inh inactive, RAM network inh inactive, Hck Nef HTS inactive and WT yeast gro inh 59.

Bioassay records (PubChem)
